This excerpt belongs to a sample that is enriched for hits.
Fh CTSL1 inh – Fasciola hepatica cathepsin L1 inhibitors, primary screen, counter-screen for PFM18AAP inhibitor project, biochemical, QFRET, fluorogenic peptide substrate. AID 1906, 2009. hit rate 0.49% among 300,000. inhibition, % at 5.96 µM. recombinant F. hepatica cathepsin L1, Z-Leu-Arg-MCA fluorescence;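 active = inhibition above the mean of all tested compounds plus 3 SD, set per screening campaign, cut at about 17% in these data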;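 note: 0% = plate median of test compound wells and 100% = 1 µM Z-Phe-Ala-diazomethylketone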
UCH37 DUB inh – inhibitors of human UCH37 deubiquitinase, primary screen, biochemical, Ub-AMC cleavage, fluorescence | AID 588478, 2011 | inhibition, % (concentration not given with the values) | hit rate 0.33% among 330,000 | purified proteasome/UCH37 | Ubiquitin carboxyl-terminal hydrolase isozyme L5 (Homo sapiens), Q9Y5K5;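 active = mean inhibition over replicate wells above about 20%, limit read from the data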;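 note: 0% = compound-free wells with enzyme and 100% = wells lacking proteasome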
Target sequence (Q9Y5K5 whole entry, looked up): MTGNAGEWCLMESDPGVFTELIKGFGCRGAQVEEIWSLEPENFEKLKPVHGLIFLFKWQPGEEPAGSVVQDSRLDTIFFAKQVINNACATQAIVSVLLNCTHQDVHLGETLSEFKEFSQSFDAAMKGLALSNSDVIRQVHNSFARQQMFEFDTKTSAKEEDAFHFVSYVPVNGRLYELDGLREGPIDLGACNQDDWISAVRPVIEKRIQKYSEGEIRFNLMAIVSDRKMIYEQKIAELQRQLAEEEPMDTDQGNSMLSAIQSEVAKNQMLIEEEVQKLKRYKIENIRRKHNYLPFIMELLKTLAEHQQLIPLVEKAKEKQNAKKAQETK
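Reagent: Ub-AMC substrate; assay system: Proteasome-associated human UCH37 deubiquitinase; controls: no-proteasome and no-compound wells; read-out: % inhibition of Ub-AMC cleavage fluorescence; timing: 30 min preincubation with enzyme, 25 min cleavage at room temperature; signal: AMC fluorescence from Ub-AMC cleavage, excitation 355 nm, emission 460 nm; buffer or medium: Tris-HCl pH 7.4 plus ovalbumin, ATP-MgCl2, DTT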
UPR CHOP act – activators of apoptotic CHOP UPR arm, primary screen, cell-based, CHO-CHOP luciferase reporter, luminescence, uHTS; UPR activation; percent of tunicamycin response over DMSO baseline; activation, % at 10 µM; hit rate 0.34% among 330,000;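 active = at 10 µM dose, activation of 40% or more, normalized to positive control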;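 note: 100% = tunicamycin at 10 µg/mL and 0% = DMSO alone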
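System: CHO-CHOP luciferase reporter cell line; amount: 500 cells/well; buffer or medium: F12 medium containing 10% fetal bovine serum; incubation: 6 h compound exposure at 37 °C after overnight seeding; measured by: luciferase luminescence after 10 min with Steady-Glo reagent; evaluation: % reporter activation, DMSO baseline versus tunicamycin full activation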
CHOP inhibitor – inhibitors of CHOP promoter induction, primary screen, cell-based, unfolded protein response, luciferase reporter; CHO-K1 CHOP-promoter luciferase, tunicamycin-induced, 15-18 h; inhibition, % at 10 µM; hit rate 3.8% among 220,000; AID 2732, 2010;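 active = compounds that reduced the stress-induced luciferase reporter signal by more than about 70% of percent inhibition, limit read from the data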;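 note: 0% = tunicamycin plus vehicle and 100% = wells without tunicamycin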
XBP1 UPR activ – activators of adaptive XBP1 UPR arm, primary screen, cell-based, CHO-XBP1 luciferase reporter, luminescence, uHTS. hit rate 0.33% among 330,000. IRE1-XBP1 UPR activation; percent of tunicamycin response, DMSO as zero. activation, % at 20 µM. AID 463104, 2010;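 active = versus positive control, 20 µM dose yields 30% or more activation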;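 note: 100% = tunicamycin at 10 µg/mL and 0% = DMSO only wells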
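Test system: CHO-XBP1 luciferase reporter cells | Buffer or medium: Serum-containing F12 medium, 10% FBS | Schedule: 6 h compound exposure at 37 °C, 5% CO2 | Detection: Steady-Glo luciferase glow luminescence, 10 min after reagent addition | Read-out basis: Activation, % of tunicamycin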
CHOP confirm – retest of CHOP induction inhibitors, confirmation, cell-based; inhibition, % at 10 µM; CHO-CHOP promoter luciferase reporter, tunicamycin-induced, luminescence; shares compounds with CHOP inhibitor; hit rate 45% among 2,100;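 active = mean of three repeat readings of reporter signal inhibition above a set limit, cut at about 70% in these data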;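 note: 0% = tunicamycin plus vehicle and 100% = wells lacking tunicamycin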
Active calls of the source: *; . = no result given.

SMILES | Fh CTSL1 inh | UCH37 DUB inh | UPR CHOP act | CHOP inhibitor | XBP1 UPR activ | CHOP confirm
Clc1ccc2[nH]c(-c3ccccc3)cc2c1 | 5 | -16 | 4 | 104* | 1 | 70*
Cc1[nH]c2ccccc2c1C=NNC(=O)CNC(=O)Cc1ccccc1 | . | 4 | . | . | . | .
NC(=S)n1[nH]c(-c2ccc([N+](=O)[O-])cc2)c(N=Nc2ccc(O)cc2)c1=O | 7 | 3 | 4 | 107* | 5 | -20
CC(/C=N/n1c(C2CCCCC2)n[nH]c1=S)=C\c1ccccc1 | 5 | . | -2 | 107* | 2 | 102*
O=C1ON=C(c2ccccc2)/C1=C/c1ccco1 | -2 | 6 | 3 | 104* | 10 | -80
CCC(C)Sc1nc2c([nH]c3ccccc32)c(=O)n1C (stereo unspecified) | 3 | 3 | -1 | 10 | 0 | .
O=S(=O)(Nc1cccc2c1CCCC2)c1cccc(C(F)(F)F)c1 | 6 | 3 | 0 | 107* | 3 | 120*
Cc1ccsc1/C=N/NC(=O)Cc1ccc(Cl)cc1 | 1 | . | -1 | 35 | 0 | .
O=C(N=c1ccn(-c2nc3ccccc3nc2NS(=O)(=O)c2ccc(Cl)cc2)cc1)c1cccs1 | 12 | -34 | 1 | 98* | 2 | -7
C=CCn1c(C)cc(C2=NNC(=NC(C)(C)C)SC2)c1C | 0 | . | -8 | 63 | -6 | .
Cc1ccc(O)c(-c2cc(-c3cccc(F)c3)n[nH]2)c1 | 2 | 1 | 4 | 102* | 4 | 12
S=C(NCC1CC1)NN=Cc1ccccc1Cl | . | 7 | . | . | . | .
C=C(C)COc1ccc(-c2[nH]ncc2Oc2ccccc2OC)c(O)c1 | 2 | 6 | 1 | 0 | 0 | .
COc1ccc(C2=NN(c3ccccc3)C(c3cn(CCC(=O)O)nc3-c3ccccc3)C2)cc1 (stereo unspecified) | 3 | -337 | 3 | 96* | -1 | 13
CCOc1ccc(/C=N/NC(=O)Cc2csc(Nc3cccc(C(F)(F)F)c3)n2)cc1 | 0 | . | 0 | 106* | -3 | 32
CC1=NC(=O)C(N=Nc2ccccc2)N1c1ccccc1 (stereo unspecified) | 8 | 0 | 4 | -10 | 3 | .
O=C(Cc1ccccc1)NC(=S)Nc1cccc(C(F)(F)F)c1 | 0 | 5 | -1 | 108* | -1 | 102*
CC(=NNC(=O)c1cc(Br)ccc1O)c1ccccn1 | . | 5 | . | . | . | .
O=C(N/N=C/c1cccc([N+](=O)[O-])c1)c1cccc2cc[nH]c12 | 0 | . | 2 | 101* | -2 | -14
Cc1ccc(OCC(=O)NN=Cc2ccc(O)cc2)c([N+](=O)[O-])c1 | . | 2 | . | . | . | .
CCCCOC(=O)NN=C/C=C/c1ccccc1 | . | 3 | . | . | . | .
Cc1ccccc1S(=O)(=O)NC1OC(=O)C(Oc2ccccc2)=C1Br (stereo unspecified) | 0 | 5 | 0 | 6 | -2 | .
COc1cccc(C=NNC(=O)CSc2ccccc2C)c1O | . | 0 | . | . | . | .
CCCCCCn1c(CN2CCN(Cc3ccccc3)CC2)nc2c1c(=O)n(C)c(=O)n2C | 3 | 6 | 0 | 100* | -1 | 120*
COc1ccccc1Nc1nc(NCC(C)C)nc(N)c1[N+](=O)[O-] | 3 | 8 | 3 | 101* | 14 | 37
SMILES | Fh CTSL1 inh | UCH37 DUB inh | UPR CHOP act | CHOP inhibitor | XBP1 UPR activ | CHOP confirm
O=S1(=O)c2ccccc2N=NN1Cc1ccc(Cl)cc1 | -1 | 2 | -1 | 109* | -2 | 16
CCOC(=O)c1c(N2C(=O)C=CC2=O)sc(C)c1C | -2 | 0 | 36 | 109* | -3 | 7
CCC1CCc2c(sc(N)c2C(N)=O)C1 (stereo unspecified) | -2 | -2 | -2 | 25 | -3 | .
Cc1cccc(NC(=O)CSc2nnc(CCC(=O)Nc3ccc(C)c(Cl)c3)n2C)c1 | 3 | 2 | -3 | 37 | -2 | .
C(=NN(Cc1ccccc1)c1ccccc1)c1ccco1 | . | 1 | . | . | . | .
CC[C@H](C)[C@H](NC(=O)c1ccc(Cl)cc1)C(=O)OCC(=O)c1ccc2c(c1)NC(=O)CO2 | -17 | 2 | 0 | 105* | 6 | 30
CNC(=O)/C(C#N)=C/c1cn(CC(=O)NCc2ccco2)c2ccccc12 | 3 | -8 | 0 | 24 | -2 | .
O=C(Nc1ccc(-c2nc3ccccc3[nH]2)cc1)c1ccc2c(c1)OCO2 | 3 | -57 | 13 | 105* | 12 | 27
Cc1nc(SCC(=O)Nc2ccc(C)c(F)c2)c2oc3ccccc3c2n1 | 4 | 4 | -1 | 102* | 2 | 110*
O=C(CNC(=S)N(Cc1ccccc1)Cc1ccccc1F)NCc1ccccc1 | 1 | 5 | 1 | 47 | 1 | .
CCCn1c(N/N=C(C)\C=C\c2ccccc2)nc2c1c(=O)[nH]c(=O)n2C | 3 | . | 1 | 103* | 1 | -31
CC1=CC(C)(C)Nc2ccc(OC(=O)c3ccco3)cc21 | -22 | -19 | -8 | . | -11 | -233
COc1ccc(/C=C2/C(=O)ON=C2c2ccccc2)cc1OC | 0 | 1 | 5 | 105* | 2 | 104*
COC(=O)c1nn(-c2ccccc2)c(Sc2ccc(C)cc2)c1C=NO | . | -3 | . | . | . | .
COc1ccc(CSc2nnc(C)n2N)cc1Br | 0 | 4 | -1 | -15 | 3 | .
O=C(CN1C(=O)c2ccccc2S1(=O)=O)c1ccc2c(c1)OCCCO2 | 7 | 4 | -11 | 104* | -11 | 121*
O=C1/C(=C/c2ccncc2)SC(=S)N1C1CCS(=O)(=O)C1 (stereo unspecified) | 2 | 7 | 8 | 104* | -5 | 103*
Cc1ccc(CNC(=O)C2CCC(CNc3nc(=S)[nH]c4ccccc34)CC2)cc1 (stereo unspecified) | 4 | 3 | -2 | 98* | 0 | 40
O=C(NN=C/C(Cl)=C/c1ccccc1)c1ccc2c(c1)OCO2 | . | 0 | . | . | . | .
CCCNC(=O)c1nnsc1S(=O)(=O)c1ccc(Cl)cc1 | . | 4 | -5 | 108* | -9 | 141*
Cc1ccc(CN2CCN(N=Cc3ccco3)CC2)c(C)c1 | . | 4 | . | . | . | .
Cc1ccc(NC(=O)Nc2cc(Cl)ccc2C2COC(=O)C2=N)cc1 (stereo unspecified) | -5 | -23 | 2 | 101* | -1 | 62
Cc1ccc(C2=NN(C(=O)c3cccs3)C(c3ccccc3O)C2)cc1 (stereo unspecified) | 2 | -1 | 0 | 103* | 0 | 105*
Cc1ccc2nc(NC(=O)CSCC(=O)OCC(=O)c3ccc(Br)cc3)sc2c1 | -1 | . | -7 | 100* | -3 | 107*

High-throughput results deposited in PubChem by several laboratories.
